Data taken from ChEMBL document CHEMBL3352730, “Synthesis and effects on cell viability of flavonols and 3-methyl ether derivatives on human leukemia cells” (Eur J Med Chem, 2014).
The source made the active and inactive calls. The calls are words filed in the database; no cut-off is given here.

Columns and labels:
Raji = test: Cytotoxicity against human Raji cells after 72 hrs by MTT assay; format: functional, cell-based
Outline: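 MTT colorimetric assay with 72 h continuous exposure. IC50 was fitted per experiment by non-linear regression. Values are means with SE from at least three independent experiments, each run in triplicate.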

HL-60 [1] = test: Induction of apoptosis in human HL60 cells assessed as DNA fragmentation at 30 uM after 24 hrs by ethidium bromide staining based agarose gel electrophoresis method; format: functional, cell-based
Outline: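 HL-60 cells were treated for 24 h. Genomic DNA was extracted, run on an agarose gel, stained with ethidium bromide and viewed under UV.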

U-937 [2] = test: Induction of cell cycle arrest in human U937 cells assessed as accumulation at subG1 phase at 1 uM after 12 hrs by propidium iodide staining based flow cytometry (reference value: 4.6 +/- 0.9%); format: functional
U-937 [3] = test: Induction of cell cycle arrest in human U937 cells assessed as accumulation at S phase at 3 uM after 24 hrs by propidium iodide staining based flow cytometry (reference value: 18.6 +/- 0.3%); format: functional
MOLT-3 [4] = test: Induction of apoptosis in human MOLT3 cells assessed as reduction in pro-caspase-4 level by Western blotting method; format: functional, cell-based
Outline: (§1)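 Cells were exposed to a range of compound concentrations and harvested at 24 h. Lysates were immunoblotted for caspase proforms and cleaved forms, and for Bcl-2 family proteins.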

U-937 [5] = test: Cytotoxicity against human U937 cells at 30 uM in presence of 0.5 ug/mL TRAIL incubated simultaneously with drug for 48 hrs by MTT assay; format: functional, cell-based
Outline: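 U937 cells, MTT viability read-out. One arm received TRAIL at 0.5 µg/mL together with compound at 30 µM for 48 h. The other arm had compound for 24 h, then TRAIL for 24 h. Three independent experiments, each in triplicate.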

HL-60 [6] = test: Induction of apoptosis in human HL60 cells assessed as pro-caspase-9 processing at 3 and 10 uM after 6 to 24 hrs by immunoblotting method; format: functional, cell-based
Outline: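 Kinetic and dose-response immunoblots. Cells were treated, harvested at the indicated times, and probed with antibodies that detect both procaspase-8/-9 and their cleaved fragments.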

MOLT-3 [7] = test: Induction of apoptosis in human MOLT3 cells assessed as pro-caspase-6 cleavage by Western blotting method; format: functional, cell-based; outline: as §1
U-937 [8] = test: Induction of cell cycle arrest in human U937 cells assessed as accumulation at subG1 phase at 3 uM after 12 hrs by propidium iodide staining based flow cytometry (reference value: 4.6 +/- 0.9%); format: functional
U-937 [9] = test: Induction of apoptosis in human U937 cells assessed as pro-caspase-6 cleavage by Western blotting method; format: functional, cell-based; outline: as §1
HL-60 [10] = test: Induction of cell cycle arrest in human HL60 cells assessed as accumulation at G1 phase at 10 uM after 48 hrs by propidium iodide staining based flow cytometry (reference value: 60.4 +/- 0.4%); format: functional
U-937 [11] = test: Induction of cell cycle arrest in human U937 cells assessed as accumulation at S phase at 10 uM after 48 hrs by propidium iodide staining based flow cytometry (reference value: 18.9 +/- 0.2%); format: functional
[12] = molecular target: Mitogen-activated protein kinase; ERK1/ERK2 (Homo sapiens) (UniProt P27361+P28482); test: Increase in ERK1/2 phosphorylation in human HL60 cells at 10 to 30 uM after 2 to 6 hrs by Western blotting method; format: cell-based; conditions: HL-60
Outline: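 HL-60 cells were incubated for a time course. Extracts were immunoblotted with phospho-specific antibodies for ERK 1/2, JNK/SAPK and p38MAPK. Membranes were then stripped and reprobed for the total kinases as loading controls.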

MOLT-3 [13] = test: Induction of apoptosis in human MOLT3 cells assessed as increase in caspase 9 activity using LEHD-pNA substrate at 10 uM after 24 hrs; format: functional, cell-based
Outline: (§2)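 Cells were given 10 µM for 24 h. Lysates were assayed for cleavage of DEVD-pNA (caspase-3/7), IETD-pNA (caspase-8) and LEHD-pNA (caspase-9). Results are expressed as fold over control, from three independent experiments in triplicate.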

U-937 [14] = test: Induction of cell cycle arrest in human U937 cells assessed as accumulation at G1 phase at 3 uM after 12 hrs by propidium iodide staining based flow cytometry (reference value: 45.8 +/- 0.8%); format: functional
HL-60 [15] = test: Induction of apoptosis in human HL60 cells assessed as increase in caspase 8 activity using IETD-pNA substrate at 10 uM after 24 hrs; format: functional; outline: as §2
MOLT-3 [16] = test: Induction of apoptosis in human MOLT3 cells assessed as pro-caspase-9 cleavage by Western blotting method; format: functional, cell-based; outline: as §1
U-937 [17] = test: Induction of cell cycle arrest in human U937 cells assessed as accumulation at S phase at 1 uM after 48 hrs by propidium iodide staining based flow cytometry (reference value: 18.9 +/- 0.2%); format: functional
HL-60 [18] = test: Induction of cell cycle arrest in human HL60 cells assessed as accumulation at G2/M phase at 1 uM after 12 hrs by propidium iodide staining based flow cytometry (reference value: 18.5 +/- 0.5%); format: functional
HL-60 [19] = test: Induction of apoptosis in human HL60 cells assessed as pro-caspase-4 processing by Western blotting method; format: functional, cell-based
MOLT-3 [20] = test: Induction of apoptosis in human MOLT3 cells assessed as pro-caspase-7 cleavage by Western blotting method; format: functional, cell-based; outline: as §1
HL-60 [21] = test: Induction of apoptosis in human HL60 cells assessed as nuclear chromatin condensation at 30 uM after 24 hrs by Hoechst 33258 staining based fluorescence microscopy; format: functional, cell-based
Outline: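 HL-60 cells were treated at 30 µM for 24 h, stained with Hoechst 33258, and scored for chromatin condensation by fluorescence microscopy.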

U-937 [22] = test: Induction of cell cycle arrest in human U937 cells assessed as accumulation at G2/M phase at 3 uM after 12 hrs by propidium iodide staining based flow cytometry (reference value: 24.2 +/- 1.2%); format: functional
HL-60 [23] = test: Induction of cell cycle arrest in human HL60 cells assessed as accumulation at G1 phase at 10 uM after 12 hrs by propidium iodide staining based flow cytometry (reference value: 57.2 +/- 0.9%); format: functional
HL-60 [24] = test: Induction of cell cycle arrest in human HL60 cells assessed as accumulation at G2/M phase at 10 uM after 24 hrs by propidium iodide staining based flow cytometry (reference value: 22.5 +/- 0.9%); format: functional
U-937 [25] = test: Induction of apoptosis in human U937 cells assessed as increase in caspase 8 activity using IETD-pNA substrate at 10 uM after 24 hrs; format: functional, cell-based; outline: as §2
HL-60 [26] = test: Increase in DR4 expression in human HL60 cells at 10 30 uM after 24 hrs by immunoblotting method; format: functional, cell-based
Outline: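 HL-60 and U937 cells were treated with increasing concentrations for 24 h. Lysates were immunoblotted for TRAIL, DR4 and DR5.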

U-937 [27] = test: Induction of apoptosis in human U937 cells assessed as pro-caspase-3 cleavage by Western blotting method; format: functional, cell-based; outline: as §1
HL-60 [28] = test: Induction of apoptosis in human HL60 cells in presence of p38MAPK inhibitor SB203580 after 24 hrs by propidium iodide staining based flow cytometry; format: functional, cell-based
HL-60 [29] = test: Induction of cell cycle arrest in human HL60 cells assessed as accumulation at S phase at 10 uM after 24 hrs by propidium iodide staining based flow cytometry (reference value: 17.9 +/- 0.6%); format: functional
U-937 [30] = test: Induction of cell cycle arrest in human U937 cells assessed as accumulation at G1 phase at 10 uM after 24 hrs by propidium iodide staining based flow cytometry (reference value: 49.8 +/- 1.5%); format: functional

Chain of Mitogen-activated protein kinase; ERK1/ERK2 (Homo sapiens) (P27361 whole entry, looked up): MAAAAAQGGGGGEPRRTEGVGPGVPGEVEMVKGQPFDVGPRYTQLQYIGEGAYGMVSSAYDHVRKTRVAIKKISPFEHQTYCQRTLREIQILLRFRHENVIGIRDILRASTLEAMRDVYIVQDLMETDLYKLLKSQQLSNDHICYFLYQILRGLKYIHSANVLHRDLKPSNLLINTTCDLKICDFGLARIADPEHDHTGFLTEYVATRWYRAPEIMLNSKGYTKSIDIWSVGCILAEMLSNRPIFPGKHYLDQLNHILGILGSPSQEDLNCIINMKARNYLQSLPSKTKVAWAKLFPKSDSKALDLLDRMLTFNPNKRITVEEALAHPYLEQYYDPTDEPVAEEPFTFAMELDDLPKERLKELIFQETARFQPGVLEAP
Chain of Mitogen-activated protein kinase; ERK1/ERK2 (Homo sapiens) (P28482 whole entry, looked up): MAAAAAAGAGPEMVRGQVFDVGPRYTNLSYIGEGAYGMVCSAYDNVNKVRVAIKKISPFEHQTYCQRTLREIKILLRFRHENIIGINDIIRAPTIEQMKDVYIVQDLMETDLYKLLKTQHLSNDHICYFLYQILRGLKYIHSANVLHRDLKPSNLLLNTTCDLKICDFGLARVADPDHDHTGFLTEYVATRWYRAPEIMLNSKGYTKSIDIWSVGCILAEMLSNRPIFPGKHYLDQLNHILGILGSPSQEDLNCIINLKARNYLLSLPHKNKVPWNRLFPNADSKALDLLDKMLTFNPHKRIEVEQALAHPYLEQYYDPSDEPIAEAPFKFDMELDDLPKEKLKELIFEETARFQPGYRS

Activity [12]: Active
Structure (SMILES): O=c1c(O)c(-c2ccc(Br)cc2)oc2ccccc12
IC50 (Raji): 5.8 µM
Activity (HL-60 [1]): Active
Activity (U-937 [2]): 3.3%
Activity (U-937 [3]): 24.7%
Activity (MOLT-3 [4]): Active
Activity (U-937 [5]): Active
Activity (HL-60 [6]): Active
Activity (MOLT-3 [7]): Active
Activity (U-937 [8]): 3.1%
Activity (U-937 [9]): Active
Activity (HL-60 [10]): 18.4%
Activity (U-937 [11]): 11.9%
Activity (MOLT-3 [13]): Active
Activity (U-937 [14]): 46.6%
fold change (FC) (HL-60 [15]): 1.7
Activity (MOLT-3 [16]): Active
Activity (U-937 [17]): 19.6%
Activity (HL-60 [18]): 19.4%
Activity (HL-60 [19]): Active
Activity (MOLT-3 [20]): Active
Activity (HL-60 [21]): Active
Activity (U-937 [22]): 23.9%
Activity (HL-60 [23]): 58.2%
Activity (HL-60 [24]): 12.6%
Activity (U-937 [25]): Active
Activity (HL-60 [26]): Active
Activity (U-937 [27]): inactive
Activity (HL-60 [28]): Active
Activity (HL-60 [29]): 24.1%
Activity (U-937 [30]): 40.2%
